ChEMBL document CHEMBL3797037, “Kinetically Selective Inhibitors of Human Carbonic Anhydrase Isozymes I, II, VII, IX, XII, and XIII” (J Med Chem, 2016)
Calls of active or inactive are those of the source. No cut-off for these calls is given here.

What was measured:
Carbonic anhydrase 9 [1] = target: T1, Carbonic anhydrase 9 (Homo sapiens, UniProt Q16790); experiment: Binding affinity to human recombinant CA9 catalytic domain assessed as dissociation constant calculated from kinetic parameters at pH 7 by surface plasmon resonance assay
Outline: (§1)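 pH-dependence SPR on CA IX or CA XII catalytic domain surfaces, using a denatured-protein reference. Buffers were 50 mM sodium phosphate, 150 mM NaCl, 0.05 % Tween-20 and 2 % DMSO at pH 6.0, 7.0 or 8.0. Ligands ran as 2-fold series (62.5–2000 or 31.3–1000 nM) with 60 s injection and 90–360 s dissociation. Triplicates used a new surface each time. KD = kd/ka from the kinetic fit.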

Carbonic anhydrase 9 [2] = target: T1, Carbonic anhydrase 9; experiment: Binding affinity to human recombinant CA9 catalytic domain assessed as association rate constant at pH 8 by surface plasmon resonance assay; outline: as §1
Carbonic anhydrase 9 [3] = target: T1, Carbonic anhydrase 9; experiment: Binding affinity to human recombinant CA9 catalytic domain assessed as dissociation rate constant at pH 6 by surface plasmon resonance assay; outline: as §1
Carbonic anhydrase 9 [4] = target: T1, Carbonic anhydrase 9; experiment: Binding affinity to human recombinant CA9 catalytic domain assessed as dissociation constant calculated from kinetic parameters at pH 8 by surface plasmon resonance assay; outline: as §1
Carbonic anhydrase 9 [5] = target: T1, Carbonic anhydrase 9; experiment: Binding affinity to human recombinant CA9 catalytic domain assessed as dissociation constant calculated from kinetic parameters at pH 6 by surface plasmon resonance assay; outline: as §1
Carbonic anhydrase 9 [6] = target: T1, Carbonic anhydrase 9; experiment: Binding affinity to human recombinant CA9 catalytic domain assessed as association rate constant at pH 6 by surface plasmon resonance assay; outline: as §1
Carbonic anhydrase 9 [7] = target: T1, Carbonic anhydrase 9; experiment: Binding affinity to human recombinant CA9 catalytic domain assessed as dissociation constant calculated from saturation signal at pH 7 by surface plasmon resonance assay
Outline: (§2)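 CA IX catalytic domain SPR in 50 mM sodium phosphate, 150 mM NaCl at pH 6.0, 7.0 or 8.0, run as triplicates on fresh surfaces. KD was fitted by steady-state approximation, R = Rmax[L]/([L]+KD), using the saturation signal averaged from three points in the last 10 s of a 60 s injection.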

Carbonic anhydrase 9 [8] = target: T1, Carbonic anhydrase 9; experiment: Binding affinity to human recombinant CA9 catalytic domain assessed as dissociation constant calculated from saturation signal at pH 8 by surface plasmon resonance assay; outline: as §2
Carbonic anhydrase 9 [9] = target: T1, Carbonic anhydrase 9; experiment: Binding affinity to human recombinant CA9 catalytic domain assessed as dissociation constant calculated from saturation signal at pH 6 by surface plasmon resonance assay; outline: as §2
Carbonic anhydrase 9 [10] = target: T1, Carbonic anhydrase 9; experiment: Binding affinity to human recombinant CA9 catalytic domain assessed as association rate constant at pH 7 by surface plasmon resonance assay; outline: as §1
Carbonic anhydrase 9 [11] = target: T1, Carbonic anhydrase 9; experiment: Binding affinity to human recombinant CA9 catalytic domain assessed as association rate constant after 30 secs by surface plasmon resonance assay
Outline: (§3)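 SPR kinetics at 25 °C on amine-coupled isozyme surfaces, with immobilization protein level and acetate coupling pH set per isozyme. Running buffer PBST, pH 7.4, with 2 % DMSO. Ligands run as 2-fold series from 15.6 to 2000 nM at 30 or 90 µL/min, with 30 s association and 180 s dissociation.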

Carbonic anhydrase 9 [12] = target: T1, Carbonic anhydrase 9; experiment: Binding affinity to human recombinant CA9 catalytic domain by fluorescence-based thermal shift assay
Carbonic anhydrase 9 [13] = target: T1, Carbonic anhydrase 9; experiment: Binding affinity to human recombinant CA9 catalytic domain assessed as dissociation rate constant at pH 8 by surface plasmon resonance assay; outline: as §1
Carbonic anhydrase 9 [14] = target: T1, Carbonic anhydrase 9; experiment: Binding affinity to human recombinant CA9 catalytic domain after 30 secs by surface plasmon resonance assay
Outline: (§4)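 SPR kinetics at 25 °C on amine-coupled isozyme surfaces, with immobilization protein level and acetate coupling pH set per isozyme. Running buffer PBST, pH 7.4, with 2 % DMSO.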

Carbonic anhydrase 9 [15] = target: T1, Carbonic anhydrase 9; experiment: Binding affinity to human recombinant CA9 catalytic domain assessed as dissociation rate constant after 30 secs by surface plasmon resonance assay; outline: as §4
Carbonic anhydrase 9 [16] = target: T1, Carbonic anhydrase 9; experiment: Binding affinity to human recombinant CA9 catalytic domain assessed as dissociation rate constant at pH 7 by surface plasmon resonance assay; outline: as §1
Carbonic anhydrase 1 [17] = target: T2, Carbonic anhydrase 1 (Homo sapiens, UniProt P00915); experiment: Binding affinity to human recombinant CA1 expressed in Escherichia coli assessed as association rate constant after 30 secs by surface plasmon resonance assay
Outline: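 Full-length enzyme amine-coupled to a carboxymethyl-dextran chip (75 µg/mL in 10 mM sodium acetate pH 5, about 6000 RU). SPR at 25 °C in PBST pH 7.4 with 2% DMSO. Ligands injected as 2-fold series, 15.6–2000 nM, at 30 or 90 µL/min. Association 30 s, dissociation 180 s. Regeneration with 200 µM sulphanilamide. ka from non-linear fit to a one-step binding model with mass transport.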
Target sequence in this assay (P00915 2-261 limits assumed): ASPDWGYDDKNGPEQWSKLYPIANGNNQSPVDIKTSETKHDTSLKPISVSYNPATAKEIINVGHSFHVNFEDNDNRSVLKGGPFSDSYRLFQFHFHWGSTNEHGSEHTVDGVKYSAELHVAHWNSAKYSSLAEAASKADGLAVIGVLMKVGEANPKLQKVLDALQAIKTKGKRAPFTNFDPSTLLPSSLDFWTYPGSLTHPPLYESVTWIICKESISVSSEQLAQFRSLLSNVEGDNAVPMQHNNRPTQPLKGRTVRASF

Carbonic anhydrase 12 [18] = target: T3, Carbonic anhydrase 12 (Homo sapiens, UniProt O43570); experiment: Binding affinity to human recombinant CA12 catalytic domain assessed as dissociation rate constant after 30 secs by surface plasmon resonance assay
Carbonic anhydrase 13 [19] = target: T4, Carbonic anhydrase 13 (Homo sapiens, UniProt Q8N1Q1); experiment: Slow rate dissociation at human recombinant CA13 after 30 sec by surface plasmon resonance assay; outline: as §3
Target sequence in this assay (Q8N1Q1 whole entry, looked up): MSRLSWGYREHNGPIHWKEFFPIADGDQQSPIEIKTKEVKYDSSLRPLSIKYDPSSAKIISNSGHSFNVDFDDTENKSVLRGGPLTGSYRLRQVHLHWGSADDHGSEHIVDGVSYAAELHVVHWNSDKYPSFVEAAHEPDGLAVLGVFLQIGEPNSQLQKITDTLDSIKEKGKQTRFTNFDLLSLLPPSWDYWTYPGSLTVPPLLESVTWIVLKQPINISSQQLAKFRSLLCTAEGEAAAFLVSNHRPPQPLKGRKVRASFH

Carbonic anhydrase 7 [20] = target: T5, Carbonic anhydrase 7 (Homo sapiens, UniProt P43166); experiment: Binding affinity to human recombinant CA7 by fluorescence-based thermal shift assay
Carbonic anhydrase 1 [21] = target: T2, Carbonic anhydrase 1; experiment: Binding affinity to human recombinant CA1 expressed in Escherichia coli by fluorescence-based thermal shift assay
Target sequence in this assay (P00915 whole entry): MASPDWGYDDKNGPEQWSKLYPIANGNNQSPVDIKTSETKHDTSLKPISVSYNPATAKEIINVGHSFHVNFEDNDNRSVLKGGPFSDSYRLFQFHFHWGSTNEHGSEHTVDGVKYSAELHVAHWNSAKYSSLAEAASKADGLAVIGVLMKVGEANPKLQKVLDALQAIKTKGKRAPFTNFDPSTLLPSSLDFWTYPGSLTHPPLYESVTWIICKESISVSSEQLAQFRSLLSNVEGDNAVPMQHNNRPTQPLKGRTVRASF

Carbonic anhydrase 12 [22] = target: T3, Carbonic anhydrase 12; experiment: Binding affinity to human recombinant CA12 catalytic domain after 30 secs by surface plasmon resonance assay
Carbonic anhydrase 7 [23] = target: T5, Carbonic anhydrase 7; experiment: Slow rate dissociation at human recombinant CA7 after 30 sec by surface plasmon resonance assay; outline: as §3
Carbonic anhydrase 13 [24] = target: T4, Carbonic anhydrase 13; experiment: Binding affinity to human recombinant CA13 by fluorescence-based thermal shift assay
Target sequence in this assay (Q8N1Q1 whole entry): as the sequence (Q8N1Q1 whole entry, looked up) above

Carbonic anhydrase 7 [25] = target: T5, Carbonic anhydrase 7; experiment: Reversible binding affinity to human recombinant CA7
Carbonic anhydrase 12 [26] = target: T3, Carbonic anhydrase 12; experiment: Binding affinity to human recombinant CA12 catalytic domain by fluorescence-based thermal shift assay
Carbonic anhydrase 2 [27] = target: T6, Carbonic anhydrase 2 (Homo sapiens, UniProt P00918); experiment: Binding affinity to human recombinant CA2 expressed in Escherichia coli by fluorescence-based thermal shift assay
Carbonic anhydrase 2 [28] = target: T6, Carbonic anhydrase 2; experiment: Binding affinity to human recombinant CA2 expressed in Escherichia coli after 30 secs by surface plasmon resonance assay
Carbonic anhydrase 7 [29] = target: T5, Carbonic anhydrase 7; experiment: Binding affinity to human recombinant CA7 after 30 secs by surface plasmon resonance assay
Carbonic anhydrase 9 [30] = target: T1, Carbonic anhydrase 9; experiment: Slow rate dissociation at human recombinant CA9 catalytic domain after 30 sec by surface plasmon resonance assay; outline: as §3
Carbonic anhydrase 7 [31] = target: T5, Carbonic anhydrase 7; experiment: Binding affinity to human recombinant CA7 assessed as dissociation rate constant after 30 secs by surface plasmon resonance assay
Carbonic anhydrase 12 [32] = target: T3, Carbonic anhydrase 12; experiment: Slow rate dissociation at human recombinant CA12 catalytic domain after 30 sec by surface plasmon resonance assay; outline: as §3
Carbonic anhydrase 13 [33] = target: T4, Carbonic anhydrase 13; experiment: Binding affinity to human recombinant CA13 after 30 secs by surface plasmon resonance assay
Target sequence in this assay (Q8N1Q1 whole entry): as the sequence (Q8N1Q1 whole entry, looked up) above

Carbonic anhydrase 13 [34] = target: T4, Carbonic anhydrase 13; experiment: Binding affinity to human recombinant CA13 assessed as dissociation rate constant after 30 secs by surface plasmon resonance assay
Target sequence in this assay (Q8N1Q1 whole entry): as the sequence (Q8N1Q1 whole entry, looked up) above

Carbonic anhydrase 2 [35] = target: T6, Carbonic anhydrase 2; experiment: Binding affinity to human recombinant CA2 expressed in Escherichia coli assessed as dissociation rate constant after 30 secs by surface plasmon resonance assay
Carbonic anhydrase 1 [36] = target: T2, Carbonic anhydrase 1; experiment: Binding affinity to human recombinant CA1 expressed in Escherichia coli after 30 secs by surface plasmon resonance assay; outline: as §4
Target sequence in this assay (P00915 whole entry): as the sequence (P00915 whole entry) above

Carbonic anhydrase 1 [37] = target: T2, Carbonic anhydrase 1; experiment: Binding affinity to human recombinant CA1 expressed in Escherichia coli assessed as dissociation rate constant after 30 secs by surface plasmon resonance assay; outline: as §4
Target sequence in this assay (P00915 whole entry): as above

Carbonic anhydrase 12 [38] = target: T3, Carbonic anhydrase 12; experiment: Binding affinity to human recombinant CA12 catalytic domain assessed as dissociation constant calculated from saturation signal at pH 7 by surface plasmon resonance assay
Carbonic anhydrase 12 [39] = target: T3, Carbonic anhydrase 12; experiment: Binding affinity to human recombinant CA12 catalytic domain assessed as dissociation constant calculated from saturation signal at pH 6 by surface plasmon resonance assay
Carbonic anhydrase 12 [40] = target: T3, Carbonic anhydrase 12; experiment: Binding affinity to human recombinant CA12 catalytic domain assessed as dissociation constant calculated from saturation signal at pH 8 by surface plasmon resonance assay

T3 sequence (O43570 whole entry, the tested form may be a part): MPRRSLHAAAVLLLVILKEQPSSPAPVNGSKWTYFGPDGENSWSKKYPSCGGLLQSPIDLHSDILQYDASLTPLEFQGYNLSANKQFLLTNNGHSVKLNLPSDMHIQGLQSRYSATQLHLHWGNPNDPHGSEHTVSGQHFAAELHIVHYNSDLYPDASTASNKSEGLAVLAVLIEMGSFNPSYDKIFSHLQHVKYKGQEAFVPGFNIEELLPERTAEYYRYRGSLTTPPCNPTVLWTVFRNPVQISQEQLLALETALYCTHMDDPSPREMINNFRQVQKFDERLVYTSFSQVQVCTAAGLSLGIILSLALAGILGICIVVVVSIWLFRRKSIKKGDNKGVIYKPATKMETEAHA
T5 sequence (P43166 whole entry): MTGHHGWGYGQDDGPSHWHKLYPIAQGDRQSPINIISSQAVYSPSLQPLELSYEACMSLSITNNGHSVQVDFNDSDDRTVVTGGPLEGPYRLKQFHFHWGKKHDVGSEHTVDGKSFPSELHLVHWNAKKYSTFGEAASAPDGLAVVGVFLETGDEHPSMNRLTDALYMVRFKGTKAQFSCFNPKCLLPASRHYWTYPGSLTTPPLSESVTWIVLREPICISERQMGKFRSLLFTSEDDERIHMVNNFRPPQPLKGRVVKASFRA

SMILES	Kd (Carbonic anhydrase 9 [1]) [nM]	K (Carbonic anhydrase 9 [2])	Dissociation rate constant (koff) (Carbonic anhydrase 9 [3])	Kd (Carbonic anhydrase 9 [4]) [nM]	Kd (Carbonic anhydrase 9 [5]) [nM]	K (Carbonic anhydrase 9 [11])	Kd (Carbonic anhydrase 9 [12]) [nM]	Kd (Carbonic anhydrase 9 [14]) [nM]	koff (dissociation rate constant) (Carbonic anhydrase 9 [15]) [×10⁻¹ /s]	K (Carbonic anhydrase 1 [17]) [×10⁵ /M/s]	Activity (Carbonic anhydrase 13 [19])	Kd (Carbonic anhydrase 7 [20]) [nM]	Kd (Carbonic anhydrase 1 [21]) [nM]	Kd (Carbonic anhydrase 12 [22]) [nM]	Kd (Carbonic anhydrase 13 [24]) [nM]	Kd (Carbonic anhydrase 12 [26]) [nM]	Kd (Carbonic anhydrase 2 [27]) [nM]	Kd (Carbonic anhydrase 2 [28]) [nM]	Kd (Carbonic anhydrase 7 [29]) [nM]	koff (dissociation rate constant) (Carbonic anhydrase 7 [31])	other results
NS(=O)(=O)c1ccc(C(=O)CSc2ncccn2)cc1Cl	160	1.7 ×10⁶ /M/s	4.3 ×10⁻¹ /s	100	1100	1.8 ×10⁶ /M/s	110	150	2.6	3.1											K (Carbonic anhydrase 9 [6]): 4.4 ×10⁵ /M/s; Kd (Carbonic anhydrase 9 [7]): 260 nM; Kd (Carbonic anhydrase 9 [8]): 190 nM; Kd (Carbonic anhydrase 9 [9]): 940 nM; K (Carbonic anhydrase 9 [10]): 1.8 ×10⁶ /M/s; Dissociation rate constant (koff) (Carbonic anhydrase 9 [13]): 1.8 ×10⁻¹ /s; Dissociation rate constant (koff) (Carbonic anhydrase 9 [16]): 3 ×10⁻¹ /s
CC(C)(C)Nc1c(F)c(S(N)(=O)=O)c(F)c(F)c1S(=O)(=O)CCc1ccccc1						7 ×10⁵ /M/s	0.2	9.2			Active	0.077	220	59	1.5	17	0.59				Dissociation rate constant (koff) (Carbonic anhydrase 12 [18]): 1.1 ×10⁻² /s; Activity (Carbonic anhydrase 7 [23]): Active; Activity (Carbonic anhydrase 7 [25]): inactive
CCCS(=O)(=O)c1c(F)c(F)c(S(N)(=O)=O)c(F)c1NC1CCCCCCC1							0.0067					3.2	330		2.2	1.1	20	100	40	2 ×10⁻³ /s	Activity (Carbonic anhydrase 9 [30]): Active; Activity (Carbonic anhydrase 12 [32]): Active; Kd (Carbonic anhydrase 13 [33]): 15 nM
COc1ccc(CNc2c(F)c(F)c(F)c(F)c2S(N)(=O)=O)cc1						1.8 ×10⁶ /M/s	22	150	2.6	1.1		250	25		50	330	77	66	4800	1.4 ×10⁻¹ /s	koff (Carbonic anhydrase 13 [34]): 2.2 ×10⁻² /s; Dissociation rate constant (koff) (Carbonic anhydrase 2 [35]): 2.6 ×10⁻² /s; Kd (Carbonic anhydrase 1 [36]): 61 nM; Kd (Carbonic anhydrase 1 [37]): 6.6 ×10⁻³ /s; Kd (Carbonic anhydrase 13 [33]): 210 nM
CNc1c(F)c(S(N)(=O)=O)c(F)c(F)c1S(=O)(=O)CCc1ccccc1						6.5 ×10⁶ /M/s	2	16	1	3.9	Active	3.1	25	95	0.42	100	2.4	6.4	45	1.3 ×10⁻² /s	Dissociation rate constant (koff) (Carbonic anhydrase 12 [18]): 1.4 ×10⁻¹ /s; Dissociation rate constant (koff) (Carbonic anhydrase 2 [35]): 8.2 ×10⁻³ /s; Kd (Carbonic anhydrase 1 [36]): 25 nM; Activity (Carbonic anhydrase 7 [25]): inactive; Kd (Carbonic anhydrase 1 [37]): 1 ×10⁻² /s
CCCSc1c(F)c(F)c(S(N)(=O)=O)c(NC2CCCCCCC2)c1F	46	3.3 ×10⁵ /M/s	7.9 ×10⁻³ /s	19	140	2.9 ×10⁵ /M/s	0.17	27			Active	74	9100	400	33	100	450		510	1 ×10⁻² /s	Kd (Carbonic anhydrase 12 [38]): 840 nM; K (Carbonic anhydrase 9 [6]): 5.8 ×10⁴ /M/s; Kd (Carbonic anhydrase 12 [39]): 2600 nM; K (Carbonic anhydrase 9 [10]): 1.6 ×10⁵ /M/s; Dissociation rate constant (koff) (Carbonic anhydrase 9 [13]): 6.2 ×10⁻³ /s; Kd (Carbonic anhydrase 12 [40]): 390 nM; Dissociation rate constant (koff) (Carbonic anhydrase 9 [16]): 7.2 ×10⁻³ /s
